Data reported in ChEMBL document CHEMBL3632575, “Structure-Activity Relationships of the Peptide Kappa Opioid Receptor Antagonist Zyklophin” (J Med Chem, 2015).
Calls of active or inactive are those of the source. The calls are words filed in the database; no cut-off is given here.

Columns and labels:
[1] = target: Kappa-type opioid receptor (Homo sapiens) (UniProt P41145); assay: Agonist activity at kappa-opioid receptor (unknown origin) at 10 uM after 90 mins by [35S]GTPgammaS binding assay; assay type: functional
Summary of the method: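 KOR-containing membranes were incubated in duplicate with [35S]GTPγS (0.1–0.2 nM) and 10 µM peptide for 90 min at 22 °C in 50 mM HEPES, pH 7.4. Specific binding is total minus binding with 3 µM unlabeled GTPγS. Efficacy is expressed relative to the full agonist Dyn A(1-13)NH2, from at least two independent experiments.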

Rattus norvegicus = species on record: Rattus norvegicus; assay: Selectivity ratio, ratio of Ki for rat mu-opioid receptor to Ki for rat kappa-opioid receptor
[2] = target: Kappa-type opioid receptor (Homo sapiens) (UniProt P41145); assay: Antagonist activity at kappa-opioid receptor (unknown origin) assessed as inhibition of DynA(1-13)-induced [35S]-GTPgammaS binding after 90 mins; assay type: functional
Summary of the method: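 Antagonism was measured in a [35S]GTPγS (0.1–0.2 nM) binding assay on KOR membranes, run in duplicate for 90 min at 22 °C in 50 mM HEPES, pH 7.4, with Dyn A(1-13)NH2 as the stimulating agonist. Specific binding is total minus binding with 3 µM GTPγS. KB was derived by Schild analysis from shifts of the agonist concentration-response curve, averaged over 2–5 independent experiments, with 95% confidence intervals.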

[3] = Retention time of the compound by RP-HPLC; assay type: physicochemical
Summary of the method: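 Analytical RP-HPLC on a C18 column (5 µ, 300 Å, 4.6 × 50 mm). System 1: 5–50% acetonitrile in water, both with 0.1% TFA, over 45 min at 1 mL/min. System 2: 15–60% methanol/0.1% TFA over 45 min at 1.0 mL/min. System 3: 1–21% acetonitrile against aqueous 0.09 M TEAP, pH 2.5, over 40 min.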

[4] = target: Kappa-type opioid receptor (Rattus norvegicus, UniProt P34975); assay: Displacement of [3H]diprenorphine from rat kappa-opioid receptor expressed in CHO cells after 90 mins by scintillation counter; assay type: cell-based
Summary of the method: (§1)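 Membranes from CHO cells stably expressing cloned rat KOR or MOR were incubated in triplicate with test peptide at 0.1 nM–10 µM for 90 min at 22 °C in 50 mM Tris, pH 7.4. […] Nonspecific binding was set with 10 µM unlabeled Dyn A(1-13)NH2 (KOR) or DAMGO (MOR). Ki is the mean ± S.E.M. of at least three independent experiments.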

[5] = target: Kappa-type opioid receptor (Rattus norvegicus) (UniProt P34975); assay: Displacement of [3H]diprenorphine from rat kappa-opioid receptor expressed in CHO cells after 90 mins by scintillation counter relative to zyklophin; assay type: cell-based
Mu-type opioid receptor = Mu-type opioid receptor (Rattus norvegicus, UniProt P33535); assay: Displacement of [3H]DAMGO from rat mu-opioid receptor expressed in CHO cells after 90 mins by scintillation counter; assay type: cell-based; summary of the method: as §1
Mu-type opioid receptor, sequence (P33535 whole entry): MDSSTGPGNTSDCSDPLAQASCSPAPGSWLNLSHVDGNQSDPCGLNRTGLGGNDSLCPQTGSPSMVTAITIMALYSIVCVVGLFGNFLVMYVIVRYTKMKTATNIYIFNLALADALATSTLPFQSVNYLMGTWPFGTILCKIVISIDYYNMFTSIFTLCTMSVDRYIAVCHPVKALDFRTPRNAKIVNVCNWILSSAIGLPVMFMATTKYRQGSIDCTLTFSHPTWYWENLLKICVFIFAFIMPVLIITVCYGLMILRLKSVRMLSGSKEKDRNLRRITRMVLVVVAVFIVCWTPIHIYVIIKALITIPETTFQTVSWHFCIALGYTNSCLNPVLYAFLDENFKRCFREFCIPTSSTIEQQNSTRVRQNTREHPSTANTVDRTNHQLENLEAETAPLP

Kappa-type opioid receptor (Homo sapiens), sequence (P41145 whole entry): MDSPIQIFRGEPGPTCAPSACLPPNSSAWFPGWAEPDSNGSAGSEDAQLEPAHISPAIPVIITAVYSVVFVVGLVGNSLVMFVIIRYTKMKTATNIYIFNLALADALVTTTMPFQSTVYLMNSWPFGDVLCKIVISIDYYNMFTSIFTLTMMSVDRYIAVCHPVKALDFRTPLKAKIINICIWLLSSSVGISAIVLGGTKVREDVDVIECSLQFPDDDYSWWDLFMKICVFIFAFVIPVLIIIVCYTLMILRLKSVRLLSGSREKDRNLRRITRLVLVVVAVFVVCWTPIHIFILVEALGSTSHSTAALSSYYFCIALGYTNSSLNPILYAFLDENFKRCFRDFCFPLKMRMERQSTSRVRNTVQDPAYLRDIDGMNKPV
Kappa-type opioid receptor, sequence (P34975 whole entry): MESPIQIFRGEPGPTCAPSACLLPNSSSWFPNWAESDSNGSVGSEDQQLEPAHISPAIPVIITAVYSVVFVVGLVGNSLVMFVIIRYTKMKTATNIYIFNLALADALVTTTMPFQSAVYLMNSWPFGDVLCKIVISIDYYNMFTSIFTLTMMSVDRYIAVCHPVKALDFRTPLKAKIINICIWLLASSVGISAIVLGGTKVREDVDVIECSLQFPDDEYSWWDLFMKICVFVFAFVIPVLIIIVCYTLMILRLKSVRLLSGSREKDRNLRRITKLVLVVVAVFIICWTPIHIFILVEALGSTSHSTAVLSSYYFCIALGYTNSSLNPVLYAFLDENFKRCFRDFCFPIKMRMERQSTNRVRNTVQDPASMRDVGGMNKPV
Kappa-type opioid receptor (Rattus norvegicus), sequence (P34975 whole entry): as above

| Compound | Activity [1] | further results |
| --- | --- | --- |
| C[C@H](NC(=O)[C@@H]1CNC(=O)C[C@@H](NC(=O)[C@H](Cc2ccccc2)NC(=O)CNC(=O)CNC(=O)[C@H](Cc2ccc(O)cc2)NCc2ccccc2)C(=O)N[C@@H](CCCNC(=N)N)C(=O)N[C@@H](CCCNC(=N)N)C(=O)N1)C(=O)N1CCC[C@H]1C(=O)N[C@@H](CCCCN)C(N)=O | inactive | – |
| C=CCN[C@@H](Cc1ccc(O)cc1)C(=O)NCC(=O)NCC(=O)N[C@@H](Cc1ccccc1)C(=O)N[C@@H]1CC(=O)NC[C@@H](C(=O)N[C@@H](CCCNC(=N)N)C(=O)N2CCC[C@H]2C(=O)N[C@@H](CCCCN)C(N)=O)NC(=O)[C@H](CCCNC(=N)N)NC(=O)[C@H](CCCNC(=N)N)NC1=O | Active | – |
| CC1NC(=O)C[C@@H](NC(=O)[C@H](Cc2ccccc2)NC(=O)CNC(=O)CNC(=O)[C@H](Cc2ccc(O)cc2)NCc2ccccc2)C(=O)N[C@@H](CCCNC(=N)N)C(=O)N[C@@H](CCCNC(=N)N)C(=O)NC1C(=O)N[C@@H](CCCNC(=N)N)C(=O)N1CCC[C@H]1C(=O)N[C@@H](CCCCN)C(N)=O (some centres undefined) | Active | Ratio Ki (Rattus norvegicus): 8 |
| C[C@@H]1NC(=O)[C@H](CCCNC(=N)N)NC(=O)[C@H](NC(=O)[C@H](Cc2ccccc2)NC(=O)CNC(=O)CNC(=O)[C@H](Cc2ccc(O)cc2)NCc2ccccc2)CC(=O)NCC(C(=O)N[C@@H](CCCNC(=N)N)C(=O)N2CCC[C@H]2C(=O)N[C@@H](CCCCN)C(N)=O)NC1=O (some centres undefined) | inactive | Activity [2]: inactive |
| N=C(N)NCCC[C@@H]1NC(=O)[C@H](CCCNC(=N)N)NC(=O)[C@H](NC(=O)[C@H](Cc2ccccc2)NC(=O)CNC(=O)CNC(=O)[C@@H](Cc2ccc(O)cc2)NCc2ccccc2)CC(=O)NC[C@@H](C(=O)N[C@@H](CCCNC(=N)N)C(=O)N2CCC[C@H]2C(=O)N[C@@H](CCCCN)C(N)=O)NC1=O | – | Retention_time [3]: 17.3 min |
| N=C(N)NCCC[C@@H]1NC(=O)[C@H](CCCNC(=N)N)NC(=O)[C@H](NC(=O)[C@H](Cc2ccccc2)NC(=O)CNC(=O)CNC(=O)[C@H](Cc2ccc(O)cc2)NCCc2ccccc2)CC(=O)NC[C@@H](C(=O)N[C@@H](CCCNC(=N)N)C(=O)N2CCC[C@H]2C(=O)N[C@@H](CCCCN)C(N)=O)NC1=O | Active | – |
| N=C(N)NCCC[C@@H]1NC(=O)[C@H](CCCNC(=N)N)NC(=O)[C@H](NC(=O)[C@H](Cc2ccccc2)NC(=O)CNC(=O)CNC(=O)[C@H](Cc2ccc(O)cc2)NCC2CC2)CC(=O)NC[C@@H](C(=O)N[C@@H](CCCNC(=N)N)C(=O)N2CCC[C@H]2C(=O)N[C@@H](CCCCN)C(N)=O)NC1=O | Active | – |
| N=C(N)NCCC[C@@H]1NC(=O)[C@H](CCCNC(=N)N)NC(=O)[C@H](NC(=O)[C@H](Cc2ccccc2)NC(=O)CNC(=O)CNC(=O)[C@H](Cc2ccc(O)cc2)NCc2ccccc2)CC(=O)NCCC[C@@H](C(=O)N[C@@H](CCCNC(=N)N)C(=O)N2CCC[C@H]2C(=O)N[C@@H](CCCCN)C(N)=O)NC1=O | Active | – |
| CN[C@@H](Cc1ccc(O)cc1)C(=O)NCC(=O)NCC(=O)N[C@@H](Cc1ccccc1)C(=O)N[C@@H]1CC(=O)NC[C@@H](C(=O)N[C@@H](CCCNC(=N)N)C(=O)N2CCC[C@H]2C(=O)N[C@@H](CCCCN)C(N)=O)NC(=O)[C@H](CCCNC(=N)N)NC(=O)[C@H](CCCNC(=N)N)NC1=O | Active | – |
| N=C(N)NCCC[C@@H]1NC(=O)[C@H](CCCNC(=N)N)NC(=O)[C@H](NC(=O)[C@H](Cc2ccccc2)NC(=O)CNC(=O)CNC(=O)[C@H](Cc2ccc(O)cc2)NC(=O)c2ccccc2)CC(=O)NC[C@@H](C(=O)N[C@@H](CCCNC(=N)N)C(=O)N2CCC[C@H]2C(=O)N[C@@H](CCCCN)C(N)=O)NC1=O | Active | – |
| CC[C@H](C)[C@H](NC(=O)[C@H](CCCNC(=N)N)NC(=O)[C@H](CCCNC(=N)N)NC(=O)[C@@H](CC(N)=O)NC(=O)[C@H](Cc1ccccc1)NC(=O)CNC(=O)CNC(=O)[C@H](Cc1ccc(O)cc1)NCc1ccccc1)C(=O)N[C@@H](CCCNC(=N)N)C(=O)N1CCC[C@H]1C(=O)N[C@@H](CCCCN)C(N)=O | – | Ki [4]: 412 nM; fold change (FC) [5]: 0.23; Ki (Mu-type opioid receptor): 2440 nM; Ratio Ki (Rattus norvegicus): 6 |
| C[C@H](NCc1ccccc1)C(=O)NCC(=O)NCC(=O)N[C@@H](Cc1ccccc1)C(=O)N[C@@H]1CC(=O)NC[C@@H](C(=O)N[C@@H](CCCNC(=N)N)C(=O)N2CCC[C@H]2C(=O)N[C@@H](CCCCN)C(N)=O)NC(=O)[C@H](CCCNC(=N)N)NC(=O)[C@H](CCCNC(=N)N)NC1=O | inactive | – |
| C[C@H](NC(=O)CNC(=O)CNC(=O)[C@H](Cc1ccc(O)cc1)NCc1ccccc1)C(=O)N[C@@H]1CC(=O)NC[C@@H](C(=O)N[C@@H](CCCNC(=N)N)C(=O)N2CCC[C@H]2C(=O)N[C@@H](CCCCN)C(N)=O)NC(=O)[C@H](CCCNC(=N)N)NC(=O)[C@H](CCCNC(=N)N)NC1=O | inactive | – |
| C[C@@H]1NC(=O)[C@H](NC(=O)[C@H](Cc2ccccc2)NC(=O)CNC(=O)CNC(=O)[C@H](Cc2ccc(O)cc2)NCc2ccccc2)CC(=O)NC[C@@H](C(=O)N[C@@H](CCCNC(=N)N)C(=O)N2CCC[C@H]2C(=O)N[C@@H](CCCCN)C(N)=O)NC(=O)[C@H](CCCNC(=N)N)NC1=O | inactive | – |
